This passage reports Ki and Selectivity ratio results from ChEMBL document CHEMBL1133607, “Nonpeptide analogues of dynorphin A(1-8): design, synthesis, and pharmacological evaluation of kappa-selective agonists” (J Med Chem, 2000).

Residues, ends and D or L forms follow the SMILES beside them. *: point of attachment. X1 = CC1C2Cc3ccc(O)cc3[C@]1(C)CCN2CC1C[C@]1(C(=O)*)c1ccccc1

The target of test [1] is Kappa-type opioid receptor (Cavia porcellus, UniProt P41144). In words: Displacement of [3H]-U-69,593 from Opioid receptor kappa 1 in guinea pig cerebellar. (In a radioligand displacement assay an active substance lowers the binding of a labelled ligand.)
Chain of Kappa-type opioid receptor (P41144 whole entry): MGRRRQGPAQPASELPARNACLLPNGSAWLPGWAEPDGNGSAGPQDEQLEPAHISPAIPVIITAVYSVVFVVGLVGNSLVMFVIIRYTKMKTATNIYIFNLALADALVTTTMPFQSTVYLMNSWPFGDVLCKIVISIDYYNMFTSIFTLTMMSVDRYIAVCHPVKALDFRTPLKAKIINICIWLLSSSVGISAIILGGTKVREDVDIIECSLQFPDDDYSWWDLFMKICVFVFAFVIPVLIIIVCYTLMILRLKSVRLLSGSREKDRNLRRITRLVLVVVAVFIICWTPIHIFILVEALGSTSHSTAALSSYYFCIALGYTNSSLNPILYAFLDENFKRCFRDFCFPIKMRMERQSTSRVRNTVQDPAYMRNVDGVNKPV
Test [2] deals with Mu-type opioid receptor (Rattus norvegicus, UniProt P33535). In words: Displacement of [3H]diprenorphine from opioid receptor mu 1 on crude membrane fractions obtained from whole rat brain (minus cerebellum). Format: tissue-based. Put shortly: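 Rat whole-brain (minus cerebellum) crude membranes, 1 mg protein/tube, in 50 mM Tris-HCl pH 7.4 with aprotinin, leupeptin and bacitracin. […] U50,488 and DADLE (300 nM each) saturate κ and δ sites; 1 µM DAMGO defines nonspecific binding. Compounds tested at 10^-11 to 10^-5 M. Ki values are the mean of three experiments in duplicate.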
Chain of Mu-type opioid receptor (P33535 whole entry): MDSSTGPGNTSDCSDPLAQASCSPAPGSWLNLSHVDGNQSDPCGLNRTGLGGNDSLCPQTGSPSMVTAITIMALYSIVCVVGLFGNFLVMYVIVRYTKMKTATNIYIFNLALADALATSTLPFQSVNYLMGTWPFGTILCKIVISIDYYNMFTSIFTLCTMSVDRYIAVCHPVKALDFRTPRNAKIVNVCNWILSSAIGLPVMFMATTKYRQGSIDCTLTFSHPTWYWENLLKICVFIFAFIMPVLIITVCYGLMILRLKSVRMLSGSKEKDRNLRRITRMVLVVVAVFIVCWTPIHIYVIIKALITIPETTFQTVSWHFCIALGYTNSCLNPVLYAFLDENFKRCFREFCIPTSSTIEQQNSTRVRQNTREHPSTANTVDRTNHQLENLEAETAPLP

Test [3] has as its target Delta-type opioid receptor (Rattus norvegicus, UniProt P33533). Nature of the test: Displacement of [3H]diprenorphine opioid receptor delta 1 on crude membrane fractions obtained from the whole rat brain (minus cerebellum). Format: tissue-based. The procedure, abridged: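 Rat whole-brain (minus cerebellum) crude membranes, 1 mg protein/tube, in 50 mM Tris-HCl pH 7.4 with aprotinin, leupeptin and bacitracin. […] U50,488 and DAMGO (300 nM each) saturate κ and µ sites; 1 µM DPDPE defines nonspecific binding. Compounds tested at 10^-11 to 10^-5 M. Ki values are the mean of three experiments in duplicate.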

The species named for test [4] is Cavia porcellus. Nature of the test: Ratio of affinity towards delta to kappa opioid receptor.
The target in test [5] is Opioid receptors; mu & kappa (UniProt P41145+P35372). In words: Ratio of affinity towards mu and kappa opioid receptors. The class given is protein assay.
Chain of Opioid receptors; mu & kappa (P35372 whole entry, looked up): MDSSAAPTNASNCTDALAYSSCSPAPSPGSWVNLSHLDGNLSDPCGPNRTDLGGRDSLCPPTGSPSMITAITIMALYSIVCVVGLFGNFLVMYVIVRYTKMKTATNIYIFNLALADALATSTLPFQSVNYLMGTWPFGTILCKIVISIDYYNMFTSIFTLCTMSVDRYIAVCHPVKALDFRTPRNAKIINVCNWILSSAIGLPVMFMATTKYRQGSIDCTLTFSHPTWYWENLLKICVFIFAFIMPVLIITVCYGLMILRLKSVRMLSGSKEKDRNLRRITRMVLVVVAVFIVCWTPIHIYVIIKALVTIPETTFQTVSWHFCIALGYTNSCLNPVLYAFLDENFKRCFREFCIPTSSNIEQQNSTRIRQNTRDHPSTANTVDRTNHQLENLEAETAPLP
Chain of Opioid receptors; mu & kappa (P41145 whole entry, looked up): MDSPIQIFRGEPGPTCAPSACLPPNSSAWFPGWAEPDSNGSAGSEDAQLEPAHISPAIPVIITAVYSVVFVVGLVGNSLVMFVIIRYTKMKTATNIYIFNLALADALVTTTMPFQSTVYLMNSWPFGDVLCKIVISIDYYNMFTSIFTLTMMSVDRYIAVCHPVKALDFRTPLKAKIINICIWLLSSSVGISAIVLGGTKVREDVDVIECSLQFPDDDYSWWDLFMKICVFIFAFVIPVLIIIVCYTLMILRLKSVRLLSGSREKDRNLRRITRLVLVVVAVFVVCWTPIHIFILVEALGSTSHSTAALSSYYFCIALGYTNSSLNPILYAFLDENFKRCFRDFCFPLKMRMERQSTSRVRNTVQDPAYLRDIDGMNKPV

Chain of Delta-type opioid receptor (P33533 whole entry): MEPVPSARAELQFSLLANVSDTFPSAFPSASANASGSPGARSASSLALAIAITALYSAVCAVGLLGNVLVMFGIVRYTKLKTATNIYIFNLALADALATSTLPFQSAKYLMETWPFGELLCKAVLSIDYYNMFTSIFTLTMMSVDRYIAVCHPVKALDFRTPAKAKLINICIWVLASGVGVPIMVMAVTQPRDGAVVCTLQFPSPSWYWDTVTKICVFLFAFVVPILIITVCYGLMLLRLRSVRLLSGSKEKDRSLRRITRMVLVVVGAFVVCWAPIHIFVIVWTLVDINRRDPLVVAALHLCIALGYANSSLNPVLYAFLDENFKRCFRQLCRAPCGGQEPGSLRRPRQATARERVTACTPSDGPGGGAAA

By Ki is commonly meant a measure of affinity in units of concentration, obtained from inhibition or displacement. A high value points to weaker binding. With `CCCC(=N)NCCCCNC(=O)C(CC(C)C)NC(=O)CNC(=O)[C@]1(c2ccccc2)CC1CN1CC[C@@]2(C)c3cc(O)ccc3CC1C2C` (some centres not stated), the Ki came to 0.0678 µM in test [1], 6.78 µM in test [2] and 7.28 µM in test [3]. Further, the Selectivity ratio in test [4] is 107; in test [5] it was 100.
On to `CC(C)CC(NC(=O)CNC(=O)[C@]1(c2ccccc2)CC1CN1CC[C@@]2(C)c3cc(O)ccc3CC1C2C)C(=O)NCCCCCNC(=N)N` (some centres not stated), for which the Ki in test [1] was determined as 0.0475 µM; in test [2], 3.85 µM; in test [3] it was 3.48 µM.
With `CCCCC(=N)NCCCCCCNC(=O)C(CC(C)C)NC(=O)[C@]1(c2ccccc2)CC1CN1CC[C@@]2(C)c3cc(O)ccc3CC1C2C` (some centres not stated), the inhibition constant (Ki) in test [1] turned out to be 0.081 µM; in test [2], 2.26 µM; in test [3], 3.26 µM. In addition, the Selectivity ratio in test [4] turned out to be 40.2; in test [5], 27.9.
As to `CCC(=N)NCCCCCCNC(=O)C(CC(C)C)NC(=O)[C@]1(c2ccccc2)CC1CN1CC[C@@]2(C)c3cc(O)ccc3CC1C2C` (some centres not stated), the Ki in test [1] was determined as 0.116 µM; in test [2], 2.94 µM; in test [3], 3.55 µM. Further, the Selectivity ratio in test [4] was found to be 30.5; in test [5], 25.3.
`CCCC(=N)NCCCCCNC(=O)C(CC(C)C)NC(=O)CNC(=O)[C@]1(c2ccccc2)CC1CN1CC[C@@]2(C)c3cc(O)ccc3CC1C2C` (some centres not stated): the results for the inhibition constant Ki in test [1], in test [2] and in test [3] were 0.0653 µM, 7.19 µM and 5.21 µM, respectively. Moreover, the Selectivity ratio in test [4] was found to be 79.8; in test [5] it was 110.
Take `CC(C)CC(NC(=O)CNC(=O)[C@]1(c2ccccc2)CC1CN1CC[C@@]2(C)c3cc(O)ccc3CC1C2C)C(=O)NCCCCCN=C(N)N` (some centres not stated): the Selectivity ratio in test [4] stood at 73.1; in test [5], 81.1.
For `CC(C)CC(NC(=O)CNC(=O)[C@]1(c2ccccc2)CC1CN1CC[C@@]2(C)c3cc(O)ccc3CC1C2C)C(=O)NCCCCCCN` (some centres not stated), the Ki in test [1] stood at 0.0796 µM; in test [2] it was 8.07 µM; in test [3] it was 6.05 µM. The figures for the Selectivity ratio in test [4] and in test [5] were 76 and 101, respectively.
In the case of `CCC(=N)NCCCCCNC(=O)C(CC(C)C)NC(=O)CNC(=O)[C@]1(c2ccccc2)CC1CN1CC[C@@]2(C)c3cc(O)ccc3CC1C2C` (some centres not stated), the values for the Ki in test [1], in test [2] and in test [3] were 0.0684 µM, 4.82 µM and 5.58 µM, respectively. Further, the figures for the Selectivity ratio in test [4] and in test [5] were 81.6 and 70.5, respectively.
`CC(C)CC(NC(=O)CNC(=O)[C@]1(c2ccccc2)CC1CN1CC[C@@]2(C)c3cc(O)ccc3CC1C2C)C(=O)NCCCCCCN=C(N)N` (some centres not stated): the Selectivity ratio came out at 84.2 in test [4] and 94.3 in test [5].
On to `CC[C@H](C)[C@H](NC(=O)[C@H](CCCNC(=N)N)NC(=O)[C@H](CCCNC(=N)N)NC(=O)CNC(=O)[C@]1(c2ccccc2)CC1CN1CC[C@@]2(C)c3cc(O)ccc3CC1C2C)C(=O)OC` (some centres not stated) (X1-GRRI-OMe), for which the results for the Ki in test [1], in test [2] and in test [3] were 0.0543 µM, 2.3 µM and greater than 25 µM, respectively.
The like results for `CC(C)CC(NC(=O)CNC(=O)[C@]1(c2ccccc2)CC1CN1CC[C@@]2(C)c3cc(O)ccc3CC1C2C)C(=O)NCCCCCCNC(=N)N` (some centres not stated) were, in that order, 0.0355 µM, 3.35 µM and 2.99 µM.
`CC(C)CC(NC(=O)CNC(=O)[C@]1(c2ccccc2)CC1CN1CC[C@@]2(C)c3cc(O)ccc3CC1C2C)C(=O)NCCCNC(=N)N` (some centres not stated): the Ki in test [1] stood at 0.0725 µM; in test [2], 9.24 µM; in test [3], 3.72 µM.
For the compound `CC[C@H](C)[C@H](NC(=O)[C@H](CCCN=C(N)N)NC(=O)[C@H](CCCN=C(N)N)NC(=O)[C@]1(c2ccccc2)C[C@@H]1CN1CC[C@@]2(C)c3cc(O)ccc3CC1C2C)C(=O)OC` (some centres not stated), the Ki in test [1] was 0.0784 µM; in test [2], 4.6 µM; in test [3], greater than 25 µM. Also, the Selectivity ratio in test [5] was determined as 58.7.
Consider `CC(C)CC(NC(=O)CNC(=O)[C@]1(c2ccccc2)CC1CN1CC[C@@]2(C)c3cc(O)ccc3CC1C2C)C(=O)NCCCN=C(N)N` (some centres not stated), for which the Selectivity ratio in test [4] is 51.4; in test [5] it was 128.
